Bioassay records from PubChem BioAssay.
HKDC1 inhibitor = HKDC1 hexokinase inhibitors, primary screen, biochemical, fluorescence, uHTS. Q2TB90. recombinant HKDC1, G6PDH/diaphorase resazurin coupled fluorescence. inhibition, % at 20 µM. 0.16% of 340,000 active;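 active means inhibition above about 35% when tested at 20 µM, limit read from the data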;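 further: plate controls were DMSO wells with enzyme for no effect and DMSO wells lacking enzyme for full effect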
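test system = in-house recombinant HK5 (HKDC1) enzyme | amount = HKDC1 at 5 µg/mL | control set = DMSO-enzyme wells negative, buffer-substituted wells positive | compound = one dose of 20 µM, 1% DMSO | schedule = reaction time 90 min, room temperature, protected from light | technique = resorufin fluorescence at 613 nm | reagent = glucose with 1 mM ATP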
hiPSC survival = enhancers of single-cell hiPSC survival, primary screen, ATPlite luminescence; 100% = ROCK inhibitor wells, 0% = DMSO; survival enhancement, % at 20 µM; 0.044% of 360,000 active; AID 602274, 2012; in the data active means survival enhancement above about 18%;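 further: cells exposed to compounds for 16 hours before the ATP read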
A3G deaminase = APOBEC3G DNA deaminase inhibitors, primary screen, biochemical, fluorescence, single-stranded DNA substrate, uHTS | DNA dC->dU-editing enzyme APOBEC-3G (Homo sapiens), Q9HC16 | recombinant A3G, ssDNA deamination FAM/TAMRA fluorescence | inhibition, % at 20 µM | 0.28% of 330,000 active | AID 493012, 2011;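 active means inhibition of at least 40% at 20 µM, with no more than 30% in the related APOBEC3A deaminase screen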;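 further: plate controls were DMSO wells with A3G for no effect and wells lacking A3G enzyme for full effect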
Target sequence (Q9HC16 whole entry, looked up): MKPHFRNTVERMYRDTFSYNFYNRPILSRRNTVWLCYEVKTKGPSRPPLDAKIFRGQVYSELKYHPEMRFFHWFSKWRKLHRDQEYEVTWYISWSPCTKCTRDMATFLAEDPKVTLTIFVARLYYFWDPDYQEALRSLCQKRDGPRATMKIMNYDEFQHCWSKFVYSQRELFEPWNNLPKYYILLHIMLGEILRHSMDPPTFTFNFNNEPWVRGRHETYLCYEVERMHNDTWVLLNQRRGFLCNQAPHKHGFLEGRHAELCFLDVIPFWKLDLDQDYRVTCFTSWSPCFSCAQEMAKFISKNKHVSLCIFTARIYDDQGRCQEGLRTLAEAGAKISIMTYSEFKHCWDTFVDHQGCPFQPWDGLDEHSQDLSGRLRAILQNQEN
APOBEC3A inh = APOBEC3A ssDNA deaminase inhibitors, primary screen, selectivity assay for APOBEC3G inhibitor project, biochemical, FAM/TAMRA oligo cleavage fluorescence | DNA dC->dU-editing enzyme APOBEC-3A (Homo sapiens), P31941 | recombinant A3A, FAM/TAMRA ssDNA deamination fluorescence | inhibition, % at 20 µM | 0.41% of 330,000 active | AID 493011, 2011;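 active means at least 40% inhibition at 20 µM here, with at most 30% in a related deaminase screen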;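 further: plate controls were A3A with DMSO for no effect and wells lacking A3A enzyme for full effect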
PfGluPho inh = PfG6PD enzyme inhibitors, primary screen, biochemical, fluorescence intensity, uHTS | PfGluPho enzyme, NADPH resazurin-diaphorase fluorescence | 0.78% of 350,000 active | inhibition, % at 20 µM | AID 504690, 2011;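 active means inhibition reaching at least a set limit at 20 µM in the primary screen, cut at about 59% in these data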;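 further: 0% = DMSO wells with substrate and 100% = DMSO wells lacking glucose-6-phosphate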
A3G conf = APOBEC3G deaminase inhibitor retest, confirmation, biochemical, fluorescence, single-stranded DNA substrate, single concentration | shares compounds with A3G deaminase | recombinant A3G ssDNA deaminase, UDG/FAM-TAMRA fluorescence | inhibition, % at 20 µM | 72% of 890 active | AID 493152, 2011;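 active means inhibition reaching a set limit in any replicate at 20 µM, the limit being 80% of the first screen's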
UDG ctr A3G = E. coli UDG inhibitors, confirmation, counter-screen for APOBEC3G inhibitor project, biochemical, single concentration, fluorescence, FAM/TAMRA oligo; inhibition, % at 20 µM; 710 tested, under 10 active; shares compounds with A3G deaminase; UDG counterscreen; AID 504715, 2011;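 active means compounds giving 40% or more inhibition at 20 µM in any one of the three replicates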;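 further: plate controls were DMSO wells with UDG and oligo for no effect and DMSO wells lacking both for full effect; inhibitors lower the FAM signal released by uracil excision and alkaline cleavage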
Target sequence (P12295 whole entry, looked up): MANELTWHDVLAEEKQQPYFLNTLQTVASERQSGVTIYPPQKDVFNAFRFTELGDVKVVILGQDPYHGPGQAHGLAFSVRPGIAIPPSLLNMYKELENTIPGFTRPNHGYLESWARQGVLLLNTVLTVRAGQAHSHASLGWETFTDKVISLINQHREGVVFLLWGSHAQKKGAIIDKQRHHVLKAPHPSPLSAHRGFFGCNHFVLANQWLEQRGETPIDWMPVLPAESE
* = called active by the depositor; nt = not tested or not shown; ! = a repeat was not active. A selection: hits, their analogues and other compounds. The true share with any hit is near 1.4%.

SMILES	HKDC1 inhibitor	hiPSC survival	A3G deaminase	APOBEC3A inh	PfGluPho inh	A3G conf	UDG ctr A3G
CCn1c(CCCCc2n[nH]c(=S)n2CC)n[nH]c1=S	-8	0	47*	-1	9	88*	6
O=C(NNC(=S)NC(=O)c1ccccc1[N+](=O)[O-])c1ccccc1	0	0	-6	-1	-6	nt	nt
Nc1cc2c(cc1Cl)-c1ccc(Cl)cc1C2	-3	2	nt	nt	9	nt	nt
CCn1c(-c2ccc(Cl)cc2)n[nH]c1=S	-5	3	54*	-2	18	80*	1
S=c1[nH]c(-c2ccccc2)cn1/N=C/c1ccncc1	2	1	56*	-17	53	71*	0
COc1ccc(N2C(=O)N(Cc3ccc(C)cc3)c3ccccc3S2(=O)=O)cc1	-4	5	47*	5	13	-1	nt
COc1cc(CN2CC(=O)N(c3cccc(Cl)c3C)C2=S)cc(OC)c1OC	-3	0	-5	-1	20	nt	nt
CC(=O)c1ccc(NC(=O)c2ccc(NC(=O)c3ccco3)cc2)cc1	9	0	57*	16	-7	57*	2
OC(c1ccc(-c2ccccc2)cc1)c1ncc(-c2ccccc2F)[nH]1 (stereo not drawn)	nt	-1	nt	nt	nt	nt	nt
C=CCn1c(-c2cccc(Cl)c2)n[nH]c1=S	-4	1	49*	-4	5	86*	-4
C=C(C)C(=O)Nc1ccc2c(c1)OCCOCCOCCO2	-4	-1	78*	20	14	86*	nt
O=C(Nc1nnc(-c2ccco2)s1)C1CCCCC1	2	3	56*	-2	-18	-3	1
CCOc1ccc(/C=N/n2cc(-c3ccccc3)[nH]c2=S)cc1	-4	0	9	-8	42	nt	nt
CCC(=O)NC(=S)NNC(=O)c1ccccc1[N+](=O)[O-]	-8	0	61*	-5	18	2	-5
CCN(CC)CCn1c2ccccc2c2n[nH]c(=S)nc21	1	1	58*	-4	64*	78*	2
O=C(Nc1sc2c(c1C(=O)NCCO)CCCC2)c1ccco1	3	0	-10	-4	19	nt	nt
N#C/C(=C/c1ccc(N2CCCCCC2)o1)c1ccc(F)cc1	3	-5	16	-2	45	nt	nt
C[C@@H]1CCCCO[C@@H](CN(C)C(=O)Nc2ccccc2)[C@@H](C)CN([C@H](C)CO)C(=O)c2cc(N(C)C)ccc2O1	nt	-2	nt	nt	25	nt	nt
C=CCn1c(OCc2ccccc2)n[nH]c1=S	-6	0	41*	-3	17	67*	-2
COc1ccc(CCNC(=O)CCCCC(=O)NCCc2ccc(OC)cc2)cc1	-1	1	-1	-7	-17	nt	nt
O=C(Nc1ccc(Cl)cc1Cl)c1cccc(N2C(=O)C=CC2=O)c1	-7	0	53*	8	113*	59*	-3
O=C1c2ccccc2C(=O)N1CCSc1ncn[nH]1	-1	10	-5	-3	-21	nt	nt
Nc1nc(Nc2cccc(F)c2)nc(NCc2ccco2)c1[N+](=O)[O-]	6	-1	-4	1	24	nt	nt
Cc1c(N=NC2=C(O)CC(C)(C)CC2=O)c(=O)n(-c2ccccc2)n1C	-4	-2	-5	-7	10	nt	nt
COc1cc2c(cc1OC)C(c1ccccc1)N(C(=O)CCl)CC2 (stereo not drawn)	18	-2	-3	-1	-8	nt	nt
SMILES	HKDC1 inhibitor	hiPSC survival	A3G deaminase	APOBEC3A inh	PfGluPho inh	A3G conf	UDG ctr A3G
CC(/C=N/n1c(-c2n[nH]c3c2CCC3)n[nH]c1=S)=C\c1ccco1	8	0	55*	15	21	68*	-3
COc1ccc(S(=O)(=O)N2CCOCC2)cc1NC(=O)COC(=O)C1CC1C (stereo not drawn)	-5	0	-1	3	-1	nt	nt
C/C(CC(=O)Nc1cccc(Cl)c1Cl)=N\NC(=O)C(=O)N1CCCC1	-6	0	-9	-2	-16	nt	nt
COc1ccc(OC)c(N=C2C(=O)Nc3ccccc32)c1	-5	0	-2	1	16	nt	nt
CC(=O)NC(=S)NNC(=O)C(c1ccccc1)c1ccccc1	-10	1	46*	2	-9	41*	-4
COc1ccc(-c2cc(N)n(S(=O)(=O)Cc3ccccc3)n2)c(OC)c1	-2	0	-5	-1	35	nt	nt
C=CCn1c(-c2sccc2C)n[nH]c1=S	-9	5	44*	5	15	7	nt
COc1cccc2cc(-c3n[nH]c(=S)n3C)oc12	-1	0	54*	-9	29	80*	2
CC1(OC(=O)CCc2ccccc2)C(=O)C=C2C=C(c3ccsc3)OC=C2C1=O (stereo not drawn)	nt	nt	1	7	nt	nt	nt
CCN(CC)S(=O)(=O)c1cccc(-c2n[nH]c(=S)n2C)c1	-11	0	46*	-3	18	69*	0
O=C(CN(Cc1ccc(F)cc1)S(=O)(=O)c1ccccc1)N1CCCCC1	0	7	81*	-2	-2	-22	-1
CCOC(=O)C1CCN(C(=O)CCn2c(=O)oc3ccccc32)CC1	nt	-1	nt	nt	-7	nt	nt
COc1cccc(CN2CCN(Cc3[nH]c4ccccc4c3C)CC2CCO)c1 (stereo not drawn)	-3	0	51*	-2	2	-8	-8
O=S(=O)(c1ccc(N2CCN(CCO)CC2)nc1)N1CCCCC1	-5	-2	42*	4	0	0	nt
C[C@]1(O)CC(=O)C=C[C@H]1Nc1ccccc1	8	-3	nt	nt	2	nt	nt
Cc1nc(-c2ccc([N+](=O)[O-])cc2)nc2[nH]ccc(=O)c12	4	1	-7	-1	-4	nt	nt
C=CCn1c(=O)c2ccccc2n2c(=S)[nH]nc12	-4	0	50*	-7	20	80*	-3
CC(Oc1ccc2c3c(c(=O)oc2c1)CCCC3)C(=O)NCCN1CCOCC1 (stereo not drawn)	-5	0	73*	-4	12	-2	1
Cn1nc(C(=O)NCCCN2CCCCC2)c2c1-c1ccccc1SC2	3	0	3	-2	12	nt	nt
COc1ccc(C(=O)NC(=S)NNC(=O)c2cnccn2)cc1OC	-26	0	1	-1	11	nt	nt
CN(C)c1ccc(C(=O)Nc2nc3c(s2)CCCC3)cc1	-2	-1	-5	-2	55	nt	nt
